The source of these data is ChEMBL document CHEMBL3352060, “Synthesis and SAR study of novel tricyclic pyrazoles as potent phosphodiesterase 10A inhibitors” (Eur J Med Chem, 2014).

As a reminder, the IC50 is the concentration that gives 50% inhibition. A word on the inhibition: it is the drop in the measured response relative to a control, in per cent.

Chain of 3',5'-cyclic-AMP phosphodiesterase 7B (Homo sapiens) (Q9NP56 whole entry): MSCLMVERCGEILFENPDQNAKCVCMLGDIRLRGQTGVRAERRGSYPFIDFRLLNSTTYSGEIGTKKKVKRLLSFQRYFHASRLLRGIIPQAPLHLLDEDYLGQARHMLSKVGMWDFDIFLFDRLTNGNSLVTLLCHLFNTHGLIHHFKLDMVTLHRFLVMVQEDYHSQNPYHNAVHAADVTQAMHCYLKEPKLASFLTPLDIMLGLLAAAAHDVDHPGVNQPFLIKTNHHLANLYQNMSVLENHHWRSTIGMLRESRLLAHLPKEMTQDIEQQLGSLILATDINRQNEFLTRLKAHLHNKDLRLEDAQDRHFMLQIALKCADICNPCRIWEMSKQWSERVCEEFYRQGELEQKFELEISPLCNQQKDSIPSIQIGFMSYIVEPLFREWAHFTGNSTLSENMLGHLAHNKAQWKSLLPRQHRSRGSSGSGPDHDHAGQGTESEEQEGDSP
Chain of High affinity cGMP-specific 3',5'-cyclic phosphodiesterase 9A (Homo sapiens) (O76083 whole entry): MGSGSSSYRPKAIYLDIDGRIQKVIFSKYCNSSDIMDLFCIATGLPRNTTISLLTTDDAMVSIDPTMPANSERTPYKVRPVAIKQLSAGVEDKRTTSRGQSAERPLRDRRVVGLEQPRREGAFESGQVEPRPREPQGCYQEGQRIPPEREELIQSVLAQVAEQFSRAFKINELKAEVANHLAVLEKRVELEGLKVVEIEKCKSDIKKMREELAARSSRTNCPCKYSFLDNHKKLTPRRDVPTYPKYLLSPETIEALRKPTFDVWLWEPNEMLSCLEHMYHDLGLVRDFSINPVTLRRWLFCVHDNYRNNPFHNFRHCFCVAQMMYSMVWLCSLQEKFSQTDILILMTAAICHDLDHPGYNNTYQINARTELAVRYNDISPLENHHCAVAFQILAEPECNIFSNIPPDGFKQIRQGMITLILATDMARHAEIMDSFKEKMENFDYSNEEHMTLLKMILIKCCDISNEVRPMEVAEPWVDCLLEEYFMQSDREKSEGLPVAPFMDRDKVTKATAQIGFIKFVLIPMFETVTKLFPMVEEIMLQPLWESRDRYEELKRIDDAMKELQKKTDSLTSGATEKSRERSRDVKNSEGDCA

For the first data set, the target named is T1, cAMP and cAMP-inhibited cGMP 3',5'-cyclic phosphodiesterase 10A (Homo sapiens, UniProt Q9Y233). Kind of data set: Inhibition of human PDE10A (amino acids 14 to 779) using [3H]-labelled cyclic nucleotide as substrate after 1 hr b beta counting.
T1 sequence (Q9Y233 whole entry, the tested form may be a part): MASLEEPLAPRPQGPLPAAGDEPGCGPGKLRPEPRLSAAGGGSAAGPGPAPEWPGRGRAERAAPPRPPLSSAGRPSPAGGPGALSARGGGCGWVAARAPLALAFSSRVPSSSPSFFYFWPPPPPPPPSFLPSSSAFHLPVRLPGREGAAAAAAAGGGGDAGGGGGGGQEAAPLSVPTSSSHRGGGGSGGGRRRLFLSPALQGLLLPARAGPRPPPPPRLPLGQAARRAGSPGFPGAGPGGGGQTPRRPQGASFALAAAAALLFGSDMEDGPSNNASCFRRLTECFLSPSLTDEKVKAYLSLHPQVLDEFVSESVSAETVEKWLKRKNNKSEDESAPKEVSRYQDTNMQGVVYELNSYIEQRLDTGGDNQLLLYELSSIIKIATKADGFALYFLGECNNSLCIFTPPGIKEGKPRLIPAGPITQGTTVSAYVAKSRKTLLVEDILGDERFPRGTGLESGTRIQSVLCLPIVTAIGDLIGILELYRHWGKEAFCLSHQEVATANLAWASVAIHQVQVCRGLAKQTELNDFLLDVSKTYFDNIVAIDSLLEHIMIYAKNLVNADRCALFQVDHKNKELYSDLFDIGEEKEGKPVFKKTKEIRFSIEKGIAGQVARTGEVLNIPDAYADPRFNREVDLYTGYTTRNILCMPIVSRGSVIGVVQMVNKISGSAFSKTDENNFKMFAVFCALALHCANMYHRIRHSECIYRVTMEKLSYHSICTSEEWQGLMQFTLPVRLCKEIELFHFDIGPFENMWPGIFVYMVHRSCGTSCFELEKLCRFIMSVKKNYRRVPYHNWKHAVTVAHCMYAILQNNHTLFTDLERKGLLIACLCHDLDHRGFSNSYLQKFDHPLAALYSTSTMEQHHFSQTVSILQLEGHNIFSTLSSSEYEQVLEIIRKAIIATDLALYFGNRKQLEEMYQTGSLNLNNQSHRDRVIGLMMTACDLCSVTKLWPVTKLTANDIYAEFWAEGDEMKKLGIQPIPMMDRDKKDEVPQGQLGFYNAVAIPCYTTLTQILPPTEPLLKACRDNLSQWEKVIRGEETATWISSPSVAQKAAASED
Conditions: not given
A digest of the protocol: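 PDE10A expressed in baculovirus-infected Sf9 cells (27 °C, harvested at 72 h), lysed in Tris/MgCl2/triton buffer and partially purified on Q sepharose. Reactions contained enzyme sufficient to convert 20–25% of substrate, 50 mM HEPES pH 7.6, 10 mM MgCl2, 0.02% Tween20, 0.1 mg/ml BSA, 3H-cAMP at 5 nM final and varying inhibitor levels. Signal was counted by Microbeta, activity was normalized to an uninhibited control (100%), and IC50 values were derived.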
With `CCOC(=O)c1cc2c3cccnc3cc(CCc3nc4ccccc4n3C)n2n1`, half-maximal inhibition (IC50) required 1300 nM.

As for `CCOC(=O)c1cc2c3cccnc3cc(CCc3nc(-c4ccccc4)cn3C)n2n1`, half-maximal inhibition (IC50) was put at 220 nM.

The molecule `Cc1cc2c3ccccc3cc(CCc3nc4ccccc4n3C)n2n1` registered a half-inhibitory concentration (IC50) of 1000 nM.

As for `Cc1cc2c3cccnc3cc(CCc3nc4ccccc4n3C)n2n1`, the half-inhibitory concentration (IC50) turned out to be 170 nM.

In turn, `Cc1cc2c3cnccc3cc(CCc3nc4ccccc4n3C)n2n1` yielded an IC50 of 480 nM.

`COCc1cc2c3cccnc3cc(CCc3nc(-c4ccccc4)cn3C)n2n1`: half-maximal inhibition (IC50) was put at 42 nM.

The next data set has as its target Dual 3',5'-cyclic-AMP and -GMP phosphodiesterase 11A (Homo sapiens) (UniProt Q9HCR9). Briefly: Inhibition of PDE11A (unknown origin) at 2 uM.
Conditions: not given
In the case of `Cc1cc2c3ccccc3cc(CCc3nc4ccccc4n3C)n2n1`, the inhibition was 12%.

For the molecule `COCc1cc2c3cccnc3cc(CCc3nc(-c4ccccc4)cn3C)n2n1`, the inhibition is 70%.

In the next data set the target is T1, cAMP and cAMP-inhibited cGMP 3',5'-cyclic phosphodiesterase 10A. Briefly: Inhibition of PDE10A (unknown origin) at 10 uM.
Conditions: not given
Regarding `Cc1cc2c3ccccc3cc(CCc3nc4ccccc4n3C)n2n1`, the inhibition came out at 77%.

Turning to `COCc1cc2c3cccnc3cc(CCc3nc(-c4ccccc4)cn3C)n2n1`, the inhibition amounted to 106%.

A further data set has the same target. Kind of data set: Inhibition of PDE10A (unknown origin) at 2 uM.
Conditions: not given
Take `CCOC(=O)c1cc2c3cccnc3cc(CCc3nc4ccccc4n3C)n2n1`: the inhibition turned out to be 73%.

On to `CCOC(=O)c1cc2c3cccnc3cc(CCc3nc(-c4ccccc4)cn3C)n2n1`, for which the inhibition stood at 88%.

For `Cc1cc2c3cccnc3cc(CCc3nc4ccccc4n3C)n2n1`, the inhibition is 93%.

`Cc1cc2c3cnccc3cc(CCc3nc4ccccc4n3C)n2n1`: the inhibition turned out to be 79%.

For a further data set, the target named is cGMP-dependent 3',5'-cyclic phosphodiesterase (Homo sapiens) (UniProt O00408). Briefly: Inhibition of PDE2A (unknown origin) at 10 uM.
Chain of cGMP-dependent 3',5'-cyclic phosphodiesterase (Homo sapiens) (O00408 whole entry): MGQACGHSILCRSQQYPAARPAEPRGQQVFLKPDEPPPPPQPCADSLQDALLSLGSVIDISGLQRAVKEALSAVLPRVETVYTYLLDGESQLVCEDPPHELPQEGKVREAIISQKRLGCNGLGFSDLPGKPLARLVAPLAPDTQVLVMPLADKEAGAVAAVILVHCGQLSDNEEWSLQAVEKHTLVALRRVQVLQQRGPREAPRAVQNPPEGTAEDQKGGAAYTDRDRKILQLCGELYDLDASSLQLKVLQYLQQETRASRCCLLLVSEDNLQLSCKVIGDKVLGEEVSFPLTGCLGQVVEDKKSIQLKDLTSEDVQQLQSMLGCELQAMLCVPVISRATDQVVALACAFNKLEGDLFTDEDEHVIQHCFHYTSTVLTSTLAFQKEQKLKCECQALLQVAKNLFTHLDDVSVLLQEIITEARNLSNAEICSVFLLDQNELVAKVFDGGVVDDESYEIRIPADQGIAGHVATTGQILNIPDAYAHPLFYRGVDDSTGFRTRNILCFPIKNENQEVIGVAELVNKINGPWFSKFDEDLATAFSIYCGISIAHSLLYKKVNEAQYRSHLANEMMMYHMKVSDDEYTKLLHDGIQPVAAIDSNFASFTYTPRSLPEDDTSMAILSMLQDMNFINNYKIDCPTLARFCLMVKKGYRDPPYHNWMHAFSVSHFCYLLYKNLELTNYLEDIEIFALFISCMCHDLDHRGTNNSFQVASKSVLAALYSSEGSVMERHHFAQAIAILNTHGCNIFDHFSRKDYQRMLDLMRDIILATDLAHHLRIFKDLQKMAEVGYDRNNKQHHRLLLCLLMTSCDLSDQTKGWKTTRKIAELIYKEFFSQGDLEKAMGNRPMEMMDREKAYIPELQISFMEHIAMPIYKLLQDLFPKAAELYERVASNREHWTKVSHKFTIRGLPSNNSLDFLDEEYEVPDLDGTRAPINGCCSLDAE
Conditions: not given
`CCOC(=O)c1cc2c3cccnc3cc(CCc3nc4ccccc4n3C)n2n1`: the inhibition stood at 20%.

In the case of `CCOC(=O)c1cc2c3cccnc3cc(CCc3nc(-c4ccccc4)cn3C)n2n1`, the inhibition was found to be 44%.

Turning to `Cc1cc2c3ccccc3cc(CCc3nc4ccccc4n3C)n2n1`, the inhibition was found to be 8%.

On to `Cc1cc2c3cccnc3cc(CCc3nc4ccccc4n3C)n2n1`, for which the inhibition was determined as 55%.

With `Cc1cc2c3cnccc3cc(CCc3nc4ccccc4n3C)n2n1`, the inhibition amounted to 54%.

As to `COCc1cc2c3cccnc3cc(CCc3nc(-c4ccccc4)cn3C)n2n1`, the inhibition stood at 69%.

A further data set deals with cGMP-specific 3',5'-cyclic phosphodiesterase (Homo sapiens) (UniProt O76074). Kind of data set: Inhibition of PDE5A (unknown origin) at 10 uM.
Conditions: not given
For `CCOC(=O)c1cc2c3cccnc3cc(CCc3nc4ccccc4n3C)n2n1`, the inhibition stood at 38%.

As to `CCOC(=O)c1cc2c3cccnc3cc(CCc3nc(-c4ccccc4)cn3C)n2n1`, the inhibition was found to be 13%.

As for `Cc1cc2c3ccccc3cc(CCc3nc4ccccc4n3C)n2n1`, the inhibition is 20%.

For the molecule `Cc1cc2c3cccnc3cc(CCc3nc4ccccc4n3C)n2n1`, the inhibition came out at 67%.

With `Cc1cc2c3cnccc3cc(CCc3nc4ccccc4n3C)n2n1`, the inhibition worked out at 39%.

For `COCc1cc2c3cccnc3cc(CCc3nc(-c4ccccc4)cn3C)n2n1`, the inhibition turned out to be 38%.

A further data set deals with MDCK. Kind of data set: Apparent permeability across apical to basolateral side in MDCK cells expressing MDR1 (unknown origin). Also noted: unit not given here. The settings on record: dog.
As to `Cc1cc2c3ccccc3cc(CCc3nc4ccccc4n3C)n2n1`, the “Papp A-B” value stood at 1.1.

As to `COCc1cc2c3cccnc3cc(CCc3nc(-c4ccccc4)cn3C)n2n1`, the “Papp A-B” value amounted to 17.8.

A further data set concerns the target Dual specificity calcium/calmodulin-dependent 3',5'-cyclic nucleotide phosphodiesterase 1C (Homo sapiens) (UniProt Q14123). Briefly: Inhibition of PDE1C (unknown origin) at 10 uM.
Conditions: not given
Turning to `CCOC(=O)c1cc2c3cccnc3cc(CCc3nc4ccccc4n3C)n2n1`, the inhibition turned out to be 27%.

`Cc1cc2c3ccccc3cc(CCc3nc4ccccc4n3C)n2n1`: the inhibition was -7%.

As for `Cc1cc2c3cccnc3cc(CCc3nc4ccccc4n3C)n2n1`, the inhibition turned out to be 28%.

As to `Cc1cc2c3cnccc3cc(CCc3nc4ccccc4n3C)n2n1`, the inhibition is 10%.

`COCc1cc2c3cccnc3cc(CCc3nc(-c4ccccc4)cn3C)n2n1`: the inhibition is 7%.

The target in the next data set is cGMP-inhibited 3',5'-cyclic phosphodiesterase 3A (Homo sapiens) (UniProt Q14432). Briefly: Inhibition of PDE3A (unknown origin) at 10 uM.
Chain of cGMP-inhibited 3',5'-cyclic phosphodiesterase 3A (Homo sapiens) (Q14432 whole entry): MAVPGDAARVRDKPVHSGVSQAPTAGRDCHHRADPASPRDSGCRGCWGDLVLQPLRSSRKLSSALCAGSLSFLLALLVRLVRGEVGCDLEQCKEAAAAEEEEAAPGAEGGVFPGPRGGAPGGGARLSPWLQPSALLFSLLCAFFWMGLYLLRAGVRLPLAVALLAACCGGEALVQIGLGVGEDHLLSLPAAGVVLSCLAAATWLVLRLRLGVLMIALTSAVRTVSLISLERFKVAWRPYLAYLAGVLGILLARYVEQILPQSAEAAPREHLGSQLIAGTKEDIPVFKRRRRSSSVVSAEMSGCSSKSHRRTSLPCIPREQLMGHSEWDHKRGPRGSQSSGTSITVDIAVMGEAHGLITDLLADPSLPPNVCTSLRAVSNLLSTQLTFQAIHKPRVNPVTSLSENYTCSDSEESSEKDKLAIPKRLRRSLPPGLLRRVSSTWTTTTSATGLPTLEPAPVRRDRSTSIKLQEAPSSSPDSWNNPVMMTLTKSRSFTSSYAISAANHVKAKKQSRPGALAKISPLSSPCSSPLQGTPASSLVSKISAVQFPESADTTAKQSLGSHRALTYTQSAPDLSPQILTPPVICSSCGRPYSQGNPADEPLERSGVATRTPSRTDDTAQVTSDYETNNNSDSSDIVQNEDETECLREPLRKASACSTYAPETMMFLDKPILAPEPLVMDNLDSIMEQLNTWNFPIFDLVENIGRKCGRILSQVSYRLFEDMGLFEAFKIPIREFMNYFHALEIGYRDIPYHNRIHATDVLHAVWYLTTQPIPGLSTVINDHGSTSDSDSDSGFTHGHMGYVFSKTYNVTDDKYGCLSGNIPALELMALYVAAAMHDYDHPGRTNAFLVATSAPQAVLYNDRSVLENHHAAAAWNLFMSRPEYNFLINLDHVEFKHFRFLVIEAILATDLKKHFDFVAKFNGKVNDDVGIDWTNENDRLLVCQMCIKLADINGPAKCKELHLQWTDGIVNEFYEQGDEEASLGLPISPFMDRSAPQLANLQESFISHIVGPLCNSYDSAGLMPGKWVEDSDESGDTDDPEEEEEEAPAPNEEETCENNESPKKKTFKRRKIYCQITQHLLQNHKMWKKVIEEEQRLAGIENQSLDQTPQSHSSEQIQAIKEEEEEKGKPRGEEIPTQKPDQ
Conditions: not given
Consider `CCOC(=O)c1cc2c3cccnc3cc(CCc3nc4ccccc4n3C)n2n1`, for which the inhibition was found to be 1%.

Turning to `CCOC(=O)c1cc2c3cccnc3cc(CCc3nc(-c4ccccc4)cn3C)n2n1`, the inhibition worked out at 13%.

With `Cc1cc2c3ccccc3cc(CCc3nc4ccccc4n3C)n2n1`, the inhibition is 15%.

As to `Cc1cc2c3cccnc3cc(CCc3nc4ccccc4n3C)n2n1`, the inhibition came out at 16%.

Consider `Cc1cc2c3cnccc3cc(CCc3nc4ccccc4n3C)n2n1`, for which the inhibition came out at 30%.

For the molecule `COCc1cc2c3cccnc3cc(CCc3nc(-c4ccccc4)cn3C)n2n1`, the inhibition was found to be 51%.

In a further data set the target is 3',5'-cyclic-AMP phosphodiesterase 4D (Homo sapiens) (UniProt Q08499). Kind of data set: Inhibition of PDE4D (unknown origin) at 10 uM.
Chain of 3',5'-cyclic-AMP phosphodiesterase 4D (Homo sapiens) (Q08499 whole entry): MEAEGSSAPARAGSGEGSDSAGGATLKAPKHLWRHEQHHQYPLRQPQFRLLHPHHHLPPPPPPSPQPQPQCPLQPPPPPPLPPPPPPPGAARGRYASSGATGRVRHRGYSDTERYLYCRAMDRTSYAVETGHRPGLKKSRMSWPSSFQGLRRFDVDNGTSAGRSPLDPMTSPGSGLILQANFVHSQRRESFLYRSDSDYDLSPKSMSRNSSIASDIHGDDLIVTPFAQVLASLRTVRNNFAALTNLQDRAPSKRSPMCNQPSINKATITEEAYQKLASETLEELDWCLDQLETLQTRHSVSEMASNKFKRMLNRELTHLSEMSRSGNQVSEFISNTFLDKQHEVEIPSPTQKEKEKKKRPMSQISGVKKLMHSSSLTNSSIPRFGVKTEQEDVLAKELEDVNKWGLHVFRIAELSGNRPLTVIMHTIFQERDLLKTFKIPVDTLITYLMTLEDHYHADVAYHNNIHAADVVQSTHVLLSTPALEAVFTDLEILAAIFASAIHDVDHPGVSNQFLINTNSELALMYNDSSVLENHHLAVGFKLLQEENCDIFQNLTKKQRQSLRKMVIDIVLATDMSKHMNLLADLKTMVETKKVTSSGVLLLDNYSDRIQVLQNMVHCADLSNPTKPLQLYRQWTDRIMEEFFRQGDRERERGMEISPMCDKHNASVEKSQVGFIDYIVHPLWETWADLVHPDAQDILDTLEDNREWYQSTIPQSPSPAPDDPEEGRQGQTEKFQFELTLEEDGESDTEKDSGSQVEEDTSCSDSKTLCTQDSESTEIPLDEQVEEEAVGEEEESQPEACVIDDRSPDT
Conditions: not given
As to `CCOC(=O)c1cc2c3cccnc3cc(CCc3nc4ccccc4n3C)n2n1`, the inhibition was 24%.

Take `CCOC(=O)c1cc2c3cccnc3cc(CCc3nc(-c4ccccc4)cn3C)n2n1`: the inhibition turned out to be 45%.

Regarding `Cc1cc2c3ccccc3cc(CCc3nc4ccccc4n3C)n2n1`, the inhibition came to 11%.

Turning to `Cc1cc2c3cccnc3cc(CCc3nc4ccccc4n3C)n2n1`, the inhibition came out at 23%.

Regarding `Cc1cc2c3cnccc3cc(CCc3nc4ccccc4n3C)n2n1`, the inhibition came out at 15%.

In the case of `COCc1cc2c3cccnc3cc(CCc3nc(-c4ccccc4)cn3C)n2n1`, the inhibition was 58%.

The target of a further data set is High affinity cAMP-specific and IBMX-insensitive 3',5'-cyclic phosphodiesterase 8A (Homo sapiens) (UniProt O60658). Kind of data set: Inhibition of PDE8A (unknown origin) at 10 uM.
Conditions: not given
Take `CCOC(=O)c1cc2c3cccnc3cc(CCc3nc4ccccc4n3C)n2n1`: the inhibition was -6%.

With `CCOC(=O)c1cc2c3cccnc3cc(CCc3nc(-c4ccccc4)cn3C)n2n1`, the inhibition worked out at 46%.

As to `Cc1cc2c3ccccc3cc(CCc3nc4ccccc4n3C)n2n1`, the inhibition came to 36%.

`Cc1cc2c3cccnc3cc(CCc3nc4ccccc4n3C)n2n1`: the inhibition worked out at 13%.

Consider `Cc1cc2c3cnccc3cc(CCc3nc4ccccc4n3C)n2n1`, for which the inhibition was determined as 46%.

On to `COCc1cc2c3cccnc3cc(CCc3nc(-c4ccccc4)cn3C)n2n1`, for which the inhibition was 29%.

Another data set addresses 3',5'-cyclic-AMP phosphodiesterase 7B (Homo sapiens) (UniProt Q9NP56). Kind of data set: Inhibition of PDE7B (unknown origin) at 10 uM.
Conditions: not given
In the case of `CCOC(=O)c1cc2c3cccnc3cc(CCc3nc4ccccc4n3C)n2n1`, the inhibition was 17%.

Regarding `CCOC(=O)c1cc2c3cccnc3cc(CCc3nc(-c4ccccc4)cn3C)n2n1`, the inhibition was -4%.

In the case of `Cc1cc2c3ccccc3cc(CCc3nc4ccccc4n3C)n2n1`, the inhibition was 11%.

Turning to `Cc1cc2c3cccnc3cc(CCc3nc4ccccc4n3C)n2n1`, the inhibition is 27%.

Regarding `Cc1cc2c3cnccc3cc(CCc3nc4ccccc4n3C)n2n1`, the inhibition is -3%.

For `COCc1cc2c3cccnc3cc(CCc3nc(-c4ccccc4)cn3C)n2n1`, the inhibition was determined as 47%.

The target of the next data set is Dual 3',5'-cyclic-AMP and -GMP phosphodiesterase 11A (Homo sapiens) (UniProt Q9HCR9). Briefly: Inhibition of PDE11A (unknown origin) at 10 uM.
Conditions: not given
As for `CCOC(=O)c1cc2c3cccnc3cc(CCc3nc4ccccc4n3C)n2n1`, the inhibition was 10%.

Turning to `CCOC(=O)c1cc2c3cccnc3cc(CCc3nc(-c4ccccc4)cn3C)n2n1`, the inhibition worked out at 7%.

As for `Cc1cc2c3cccnc3cc(CCc3nc4ccccc4n3C)n2n1`, the inhibition was 43%.

Take `Cc1cc2c3cnccc3cc(CCc3nc4ccccc4n3C)n2n1`: the inhibition was determined as 1%.

Another data set has as its target High affinity cGMP-specific 3',5'-cyclic phosphodiesterase 9A (Homo sapiens) (UniProt O76083). Kind of data set: Inhibition of PDE9A (unknown origin) at 10 uM.
Conditions: not given
Regarding `CCOC(=O)c1cc2c3cccnc3cc(CCc3nc4ccccc4n3C)n2n1`, the inhibition is -2%.

As to `CCOC(=O)c1cc2c3cccnc3cc(CCc3nc(-c4ccccc4)cn3C)n2n1`, the inhibition amounted to 20%.

For `Cc1cc2c3ccccc3cc(CCc3nc4ccccc4n3C)n2n1`, the inhibition was found to be 10%.

Take `Cc1cc2c3cccnc3cc(CCc3nc4ccccc4n3C)n2n1`: the inhibition was determined as 21%.

In the case of `Cc1cc2c3cnccc3cc(CCc3nc4ccccc4n3C)n2n1`, the inhibition came out at 15%.

Take `COCc1cc2c3cccnc3cc(CCc3nc(-c4ccccc4)cn3C)n2n1`: the inhibition came to 15%.
